The record followed here is ChEMBL document CHEMBL2321652, “Design and synthesis of HIV-1 protease inhibitors for a long-acting injectable drug application” (Bioorg Med Chem Lett, 2013).

Data set [1] deals with Human immunodeficiency virus 1. The data set is described as follows: Selectivity ratio of EC50 for Human immunodeficiency virus 1 3B clinical isolate harboring L10I/K20R/M36I/G48V/ I62V/A71V/V82A/I93L protease mutant to EC50 for wild type Human immunodeficiency virus 1 3B. Format: functional.
Data set [2] deals with Human immunodeficiency virus 1. The data set is described as follows: Selectivity ratio of EC50 for Human immunodeficiency virus 1 3B clinical isolate harboring L10I/I13V/M46I/I50V/L63P/L76V protease mutant to EC50 for wild type Human immunodeficiency virus 1 3B. Format: functional.
For data set [3], the system named is Human immunodeficiency virus 1. Description: Selectivity ratio of EC50 for Human immunodeficiency virus 1 3B clinical isolate harboring L10I/M46I/I64V/I84V/L90M/I93L protease mutant to EC50 for wild type Human immunodeficiency virus 1 3B. Format: functional.
The subject of data set [4] is Human immunodeficiency virus 1. Description: Antiviral activity against Human immunodeficiency virus 1 3B clinical isolate harboring L10I/K20R/M36I/G48V/ I62V/A71V/V82A/I93L protease mutant infected in human MT4 cells assessed as inhibition of viral replication. Format: functional, organism-based. The gist of the method: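 Each assay run in quadruplicate. Values are averages of at least two independent experiments, typically three to four. Cytotoxicity (CC50) was measured in parallel in MT4 cells.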

Data set [5] has as its system Human immunodeficiency virus 1. The data set is described as follows: Antiviral activity against Human immunodeficiency virus 1 3B clinical isolate harboring L10I/M46I/I64V/I84V/L90M/I93L protease mutant infected in human MT4 cells assessed as inhibition of viral replication. Format: functional, organism-based. The gist of the method:
(§1)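 Inhibition of replication in MT4 cells infected with protease-mutant HIV-1 clinical isolates, reported as EC50. Each assay run in quadruplicate. Values are averages of at least two independent experiments, typically three to four. Cytotoxicity (CC50) was measured in parallel in MT4 cells.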

A short description of data set [6]: Cytotoxicity against human MT4 cells. Format: cell-based.
Data set [7] concerns Human immunodeficiency virus 1. The data set is described as follows: Antiviral activity against wild type Human immunodeficiency virus 1 3B infected in human MT4 cells assessed as inhibition of viral replication in presence of 50% human serum.
A short description of data set [8]: Aqueous solubility of the compound in crystalline polymorphic form. Format: physicochemical.
A short description of data set [9]: Bioavailability in rat at 50 mg/mL formulated with 25 mg/mL of poloxamer 338 and sucrose in water administered intramuscularly measured after 1 month. Format: ADME, organism-based. To be noted: in vivo, im. In short, it runs like this:
(§2)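 Nanosuspension depot given by a single intramuscular injection in rats. Blood is sampled at regular intervals over two months. Absolute bioavailability is assessed after 1 month of sampling as ((AUC_IM × dose_IV)/(AUC_IV × dose_IM)) × 100, relative to intravenous dosing.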

The nature of data set [10]: Bioavailability in rat at 50 mg/mL formulated with Vit-E TPGS, DSPG and sucrose in water administered intramuscularly measured after 1 month. Format: ADME, organism-based. To be noted: in vivo, im. The gist of the method:
as §2

A short description of data set [11]: Bioavailability in rat at 100 mg/mL formulated with polysorbate 20 and NaCl in water administered intramuscularly measured after 1 month. Format: ADME, organism-based. To be noted: in vivo, im. The gist of the method: as §2
A short description of data set [12]: Drug metabolism in human liver microsomes at 1 uM after 15 mins. Format: ADME, Microsome. Particulars: read-out: Drug metabolism. The gist of the method:
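Human liver microsome incubation at 37 °C for 15 min with compound at 1 µM; turnover expressed as percent of compound metabolized.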

A short description of data set [13]: Plasma clearance in rat at 2 mg/kg, iv. Format: ADME, organism-based. The arrangement: dose 2 mg/kg, route intravenous. The gist of the method:
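Single intravenous dose of 2 mg/kg in rats. The formulation is typically 1 mg/mL in PEG400/ethanol/saline (70/20/10). Clearance values are averages from two or three animals. High is >3 L/h/kg (>70% liver blood flow) and low is <1.3 L/h/kg (<30%).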

Data set [14] relates to Human immunodeficiency virus 1. Description: Antiviral activity against Human immunodeficiency virus 1 3B clinical isolate harboring L10I/I13V/M46I/I50V/L63P/L76V protease mutant infected in human MT4 cells assessed as inhibition of viral replication. Format: functional, organism-based. The gist of the method:
as §1

Data set [15] deals with Human immunodeficiency virus 1. The data set is described as follows: Antiviral activity against wild type Human immunodeficiency virus 1 3B infected in human MT4 cells assessed as inhibition of viral replication. Format: functional, organism-based. The gist of the method: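 EC50 values are averages of at least two independent experiments (typically three to four), each run in quadruplicate. For the serum-shifted line, the same antiviral assay includes 50% human serum, used as a functional measure of plasma protein binding.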

Data set [16] in a line: Bioavailability in rat at 100 mg/mL formulated with 25 mg/mL of polysorbate 20 and 9 mg/mL of NaCl in water administered intramuscularly measured after 1 month. Format: ADME, organism-based. Particulars: in vivo, im. In short, it runs like this:
as §2

Data set [17] is described as follows: Bioavailability in rat at 50 mg/mL formulated with Vit-E TPGS in water administered intramuscularly measured after 1 month. Format: ADME, organism-based. Particulars: in vivo, im. The gist of the method: as §2
The nature of data set [18]: Bioavailability in rat at 50 mg/mL formulated with 12.5 mg/mL of poloxamer 338 and sucrose in water administered intramuscularly measured after 1 month. Format: ADME, organism-based. Particulars: in vivo, im. The gist of the method: as §2

On to `CC(C)CN(C[C@@H](O)[C@H](Cc1ccccc1)NC(=O)O[C@H]1CO[C@H]2OCC[C@H]21)S(=O)(=O)c1ccc(N)cc1`, for which the “Ratio EC50” value in [1] is on record as less than 1; in [2], 8; in [3] it was 2. In addition, the concentration giving a half-maximal response (EC50) in data set [4] was determined as 2.4 nM; in data set [5], 12 nM; in data set [7] it was 17 nM. Further, the CC50 in data set [6] was greater than 10000 nM.
As for `COC(=O)N[C@H](C(=O)N[C@@H](Cc1ccc(-c2ccc(N(C)C)nc2)cc1)[C@@H](O)C[C@@H](Cc1ccccc1F)C(=O)N[C@H]1c2cc(F)cc(Cl)c2OC[C@H]1O)C(C)(C)C`, the solubility in data set [8] is less than 100 µg/mL. For the same molecule, the bioavailability at 1 month in [9] turned out to be 5%; in data set [10] it was 12%; in data set [11], 3%. The metabolised at 0.25 h, 1 µM in data set [12] amounted to 22%. The clearance in data set [13] is 13.3 mL/min/kg. In addition, the “Ratio EC50” value in [1], in data set [2] and in data set [3] was less than 1 each time. In addition, the EC50 worked out at 0.8 nM in [4]; 0.9 nM in data set [14]; 1.3 nM in data set [5]; 1.7 nM in data set [15]; 6 nM in [7]. The molecule also gave a cytotoxic concentration (CC50) in data set [6] greater than 10000 nM.
For `COC(=O)N[C@H](C(=O)N[C@@H](Cc1ccc(-c2ccc(OC)nc2)cc1)[C@@H](O)C[C@@H](Cc1ccccc1F)C(=O)N[C@H]1c2cc(F)cc(C)c2OC[C@H]1O)C(C)(C)C`, in [12], the metabolised at 0.25 h, 1 µM came to 17%. The clearance in [13] was 26.7 mL/min/kg. Also, the results for the “Ratio EC50” value in [1], in [2] and in [3] were less than 1, 2 and 3, respectively. Besides, the 50% effective concentration (EC50) in data set [4] is 1.5 nM; in data set [14], 3.3 nM; in data set [5] it was 5.4 nM; in data set [15], 1.8 nM; in data set [7], 6.8 nM. Moreover, the CC50 in data set [6] is greater than 10000 nM.
In data set [8], `COC(=O)N[C@H](C(=O)N[C@@H](Cc1ccc(-c2ccc(OC)nc2)cc1)[C@@H](O)C[C@@H](Cc1ccccc1F)C(=O)N[C@H]1[C@H](C)CCC[C@H]1O)C(C)(C)C` gave a solubility of less than 100 µg/mL. Besides, in data set [16], the bioavailability at 1 month was greater than 100%. In addition, the metabolised at 0.25 h, 1 µM in data set [12] was found to be 99%. For the same molecule, the clearance in data set [13] was 90 mL/min/kg. The “Ratio EC50” value in data set [1], in data set [2] and in data set [3] was less than 1 in each case. Moreover, the EC50 in [4] turned out to be 0.5 nM; in data set [14] it was 0.3 nM; in data set [15] it was 0.8 nM; in [7] it was 2 nM. The molecule also yielded a CC50 in data set [6] greater than 10000 nM.
Molecule `COC(=O)N[C@H](C(=O)N[C@@H](Cc1ccc(-c2ccc(OC)nc2)cc1)[C@@H](O)C[C@@H](Cc1ccccc1F)C(=O)N[C@H]1c2ccsc2CC[C@H]1O)C(C)(C)C` came in with a solubility in data set [8] of less than 100 µg/mL. The bioavailability at 1 month in data set [17] was 100%; in [18], greater than 100%. For the same molecule, in data set [12], the metabolised at 0.25 h, 1 µM is 91%. This molecule gave a clearance in data set [13] of 80 mL/min/kg. The “Ratio EC50” value in data set [1], in data set [2] and in data set [3] was less than 1 in each case. For the same molecule, the EC50 in data set [4] was 0.4 nM; in [14], 0.6 nM; in data set [5] it was 0.9 nM; in data set [15] it was 1.1 nM; in data set [7] it was 3.7 nM. The CC50 in data set [6] was greater than 10000 nM.
As to `COC(=O)N[C@H](C(=O)N[C@@H](Cc1ccccc1)[C@@H](O)C[C@@H](Cc1ccccc1)C(=O)N[C@H]1c2ccccc2OC[C@H]1O)C(C)(C)C`, the metabolised at 0.25 h, 1 µM in [12] worked out at 99%. Further, the clearance in data set [13] is 66.7 mL/min/kg. Moreover, the “Ratio EC50” value in [1] is less than 1; in [2] it was less than 1; in [3] it was 2. The EC50 in [4] is 7 nM; in [14], 6 nM; in data set [5], 19 nM; in data set [15] it was 10 nM; in [7], 19 nM. The molecule further yielded a cytotoxic concentration (CC50) in data set [6] greater than 10000 nM.
In the case of `COC(=O)N[C@H](C(=O)N[C@@H](Cc1ccccc1)[C@@H](O)CN(Cc1ccc(-c2ccccn2)cc1)NC(=O)[C@@H](NC(=O)OC)C(C)(C)C)C(C)(C)C` [ATAZANAVIR], the “Ratio EC50” value in data set [1] was 9; in [2] it was less than 1; in data set [3] it was 8. Moreover, the results for the concentration giving a half-maximal response (EC50) in [5], in [15] and in [7] were 57 nM, 6.8 nM and 13 nM, respectively. Besides, the half-maximal cytotoxic concentration (CC50) in data set [6] was greater than 10000 nM.
